According to PubChem BioAssay:
Activity calls are given as the source filed them.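 How the source made its calls, unless noted: active means fluorescence slope after compound addition differing from the mean of all tested samples at 99.7% confidence, mostly higher but some lower; inactive means the rest.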

How the values were obtained:
[1] = inhibitors of TNFa-induced NFkB p65 translocation, primary screen, imaging, HUVEC, MLSMR starter and 10KST1 sets (AID 438;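 active means inhibition above 20% together with a positive visual image hit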;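 further: compound added about 3h40 before a 20 min TNFalpha stimulation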;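 on inhibition: signal is the nuclear over cytoplasmic p65 intensity ratio per well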); settings: HUVEC TNFa-induced p65 nuclear translocation; cell count: measured here: nuclei count (cytotoxicity indicator), at 2.08 µM; inhibition: at 2 µM, stronger effect = higher value, 0% TNFa-plus-vehicle, 100% no-TNFa wells
[2] = endothelial E-selectin expression blockers – imaging, HUVEC, immunofluorescence, MLSMR starter and 10KST1 sets, primary screen (AID 487;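 active means visually confirmed hit in the image check and inhibition above 20%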;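 on inhibition: signal is fraction of cell area covered by stained E-selectin grains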;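 on nuclei count: 100% = median nuclei count of all wells on the same plate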); settings: HUVEC TNFalpha-induced E-selectin immunofluorescence imaging, at 2 µM; inhibition: stronger effect = higher value; nuclei count: measured here: cell number, toxicity
[3] = Primary imaging screen for DUSP6 inhibitors that restore phospho-Erk in transfected HeLa cells, chemical complementation (AID 609;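 active means compounds giving at least 50% inhibition in the cell-based MKP-3 phosphatase rescue imaging test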;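 on inhibition: phospho-Erk level distribution per well compared with pooled transfected vehicle control wells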); settings: HeLa MKP-3 transfected, phospho-Erk imaging KS statistic, at 10 µM, cells stimulated with TPA for 15 min
[4] = biological target: Dual specificity protein phosphatase 6 (Homo sapiens) (UniProt Q16828); assay: as above; settings: HeLa MKP-3 transfected, phospho-Erk imaging KS statistic; at 10 µM; stronger effect = higher value; cells stimulated with TPA for 15 min
[5] = biological target: Voltage-gated potassium channel subunit beta-2 (Rattus norvegicus) (UniProt P62483); assay: inhibitors of rat Kvbeta2 reductase activity – biochemical, NADPH fluorescence, primary screen (AID 622;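 active means fluorescence slope higher than the sample average by over 3 SD, cut at about -0.22 in these data, passing the limit was not always enough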;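 further: slope of raw intensity against log time taken from 70 to 1610 s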); settings: recombinant KvBeta, 4-cyanobenzaldehyde reduction, at 10 µM, stronger effect = higher value
[6] = biological target: Voltage-gated potassium channel subunit beta-2 (Rattus norvegicus) (UniProt P62483); assay: enhancers of rat Kvbeta2 NADPH turnover – biochemical, NADPH fluorescence, primary screen (AID 623;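 active means NADPH fluorescence slope more negative than the mean of all samples by about 3 SD, 99.7% confidence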;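 further: fluorescence intensity change per second fitted from 20 to 320 s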); settings: Recombinant KvBeta, NADPH fluorescence decrease slope, 10 min; at 10 µM; stronger effect = lower value
[7] = biological target: Muscarinic acetylcholine receptor M4 (Homo sapiens) (UniProt P08173); assay: M4-linked GIRK flux change, two-sided – cell-based, HEK293 M4/GIRK, thallium flux, BTC-AM, M4 allosteric agonist project, primary screen (AID 625); settings: at 10 µM, actives lie on both sides;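 further: thallium influx through GIRK channels coupled to M4 in HEK293 cells with BTC-AM dye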
Outline: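 Material – HEK293 cells with M4 receptor and GIRK channels · Buffer or medium – pH 7.3 thallium assay buffer · Doses – one dose, 10 µM final · Timing – cells overnight at 37 °C, BTC-AM loading 1 h, reads 2 min total · Measured by – kinetic fluorescence with BTC-AM dye · Controls – carbachol and DMSO controls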

[8] = inhibitors of larval lipid processing in zebrafish, primary screen, whole organism, PED6 fluorescence, gall bladder and intestine (AID 686;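 active means a full or partial loss of lipid-probe fluorescence in the fish gall bladder, intestine or both, judged by eye; inactive means no fluorescence loss, or compound toxic to the fish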;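 further: larvae 5 to 7 days old with five fish per well; signal comes from phospholipase A2 cleavage of quenched PED6 carried via bile; overnight exposure to compound and PED6 before scoring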); settings: Zebrafish larvae PED6 lipid processing, fluorescence scoring; screened at 20 µM (by protocol)
Outline: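 system = live zebrafish larvae aged 5-7 days, whole organism | probe or stimulus = ingested quenched lipid PED6 at 100 nM | doses = 20 µM single dose | timing = overnight exposure | detection = fluorescence microscopy with visual scoring of gall bladder and intestine | read-out = visual per-well fluorescence inhibition score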

[9] = loss of swimming-algae plug formation – whole organism, Chlamydomonas reinhardtii, WT vs cilia-less mutant, absorbance, 96-well, primary screen (AID 463189;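 active means inhibition at or above 50% relative to wild type and mutant plate controls; inactive means inhibition below 50%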;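 further: 0% = wild type cc124 cells in DMSO and 100% = ciliumless bld1 mutant cells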); settings: Chlamydomonas reinhardtii gravitaxis, OD600 absorbance, 2 days; at 10 µM; stronger effect = higher value
[10] = measured here: cell density z-score
[11] = measured here: nuclear c-Myc green intensity z-score
[12] = measured here: nuclear pErk red intensity z-score, stronger effect = higher value

Sequence of Dual specificity protein phosphatase 6 (Homo sapiens) (Q16828 whole entry, looked up): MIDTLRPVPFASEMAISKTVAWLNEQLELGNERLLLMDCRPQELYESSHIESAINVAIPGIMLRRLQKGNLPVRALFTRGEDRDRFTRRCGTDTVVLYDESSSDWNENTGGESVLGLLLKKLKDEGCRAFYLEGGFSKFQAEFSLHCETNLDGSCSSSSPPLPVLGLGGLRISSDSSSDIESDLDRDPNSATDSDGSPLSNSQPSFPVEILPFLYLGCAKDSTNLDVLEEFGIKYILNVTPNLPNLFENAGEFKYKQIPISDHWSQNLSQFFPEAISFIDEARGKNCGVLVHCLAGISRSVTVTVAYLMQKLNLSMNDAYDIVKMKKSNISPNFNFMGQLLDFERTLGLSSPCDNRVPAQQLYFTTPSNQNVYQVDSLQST
Sequence of Muscarinic acetylcholine receptor M4 (Homo sapiens) (P08173 whole entry, looked up): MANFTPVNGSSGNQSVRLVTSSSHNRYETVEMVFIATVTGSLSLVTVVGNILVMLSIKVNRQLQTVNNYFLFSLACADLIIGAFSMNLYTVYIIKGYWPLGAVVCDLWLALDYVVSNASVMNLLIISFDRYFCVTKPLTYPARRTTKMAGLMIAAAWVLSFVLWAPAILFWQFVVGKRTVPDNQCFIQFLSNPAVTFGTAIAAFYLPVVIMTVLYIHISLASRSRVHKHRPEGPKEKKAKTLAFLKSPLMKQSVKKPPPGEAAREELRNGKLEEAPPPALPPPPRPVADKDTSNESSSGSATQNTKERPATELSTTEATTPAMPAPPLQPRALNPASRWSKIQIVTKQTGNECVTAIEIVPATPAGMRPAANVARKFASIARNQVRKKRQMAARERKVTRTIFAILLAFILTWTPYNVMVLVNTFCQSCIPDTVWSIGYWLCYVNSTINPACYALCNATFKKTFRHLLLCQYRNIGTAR
Sequence of Voltage-gated potassium channel subunit beta-2 (Rattus norvegicus) (P62483 whole entry, looked up): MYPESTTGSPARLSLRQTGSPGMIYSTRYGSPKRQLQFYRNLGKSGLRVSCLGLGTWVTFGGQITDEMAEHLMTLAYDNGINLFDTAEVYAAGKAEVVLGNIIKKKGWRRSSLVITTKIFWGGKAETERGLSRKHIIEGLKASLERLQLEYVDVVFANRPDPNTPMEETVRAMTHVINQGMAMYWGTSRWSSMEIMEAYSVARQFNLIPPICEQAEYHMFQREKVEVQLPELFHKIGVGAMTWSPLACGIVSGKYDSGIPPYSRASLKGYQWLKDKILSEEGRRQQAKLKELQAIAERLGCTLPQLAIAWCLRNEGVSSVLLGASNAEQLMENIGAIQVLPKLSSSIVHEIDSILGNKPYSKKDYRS

Row | SMILES | cell count [1] | inhibition [1] | inhibition [2] | nuclei count [2] [%] | z-score [3, 10] | z-score [3, 11] | z-score [3, 12] | inhibition [4] | fluorescence slope [5] | NADPH fluorescence slope [6] | fluorescence slope [7] | outcome [8] | inhibition [9]
1 | CCCCCNc1nc(N2CCCC2)c2c(c1C#N)CCN(C)C2 | 596 | 8.1% (inactive) | -52.3% (inactive) | 146 | -0.626 | 0.142 | -0.491 | -9.53% (inactive) | -0.446 (inactive) | -8.3e-05 (inactive) | 0.0037 (inactive) | inactive | 165% (active)
2 | CN1CCc2c(n(CC(O)CN3C(=O)c4ccccc4S3(=O)=O)c3ccccc23)C1=O (stereo unspecified) | 678 | -11.7% (inactive) | -109% (inactive) | 158 | 1.84 | -0.542 | -1.28 | 6.04% (inactive) | -0.488 (inactive) | -3.3e-05 (inactive) | 0.00494 (inactive) | inactive | 6.44% (inactive)
3 | Cc1ccc(-n2ncc3c(N4CCCC4)ncnc32)c(C)c1 | 615 | -13.7% (inactive) | 4.8% (inactive) | 158 | 0.427 | -1.76 | -0.345 | -2.59% (inactive) | -0.327 (inactive) | -4.9e-06 (inactive) | 0.00689 (inactive) | inactive | 147% (active)
4 | CCOC(=O)C1CCCN(c2nc3ccccc3nc2C(C#N)C(=O)OC(C)COC)C1 (stereo unspecified) | 683 | -5.4% (inactive) | -63% (inactive) | 204 | -1 | 0.049 | 0.811 | -5.81% (inactive) | -0.495 (inactive) | -0.000103 (inactive) | 0.00181 (inactive) | inactive | 23.6% (inactive)
5 | CC1(C)Cc2c(sc3nc(SCC(=O)NCc4ccco4)n(-c4ccccc4)c(=O)c23)CS1 | 501 | -2.3% (inactive) | -158% (inactive) | 112 | -1.09 | -0.43 | 0.302 | 1.98% (inactive) | -0.431 (inactive) | -4.8e-05 (inactive) | 0.00628 (inactive) | inactive | -14.1% (inactive)
6 | COc1ccccc1NC(=O)c1c(C)cc(=O)oc1C | 601 | -14.3% (inactive) | 35.3% (inactive) | 145 | -0.227 | -0.0987 | -0.0601 | -4.59% (inactive) | -0.409 (inactive) | -3e-05 (inactive) | 0.00639 (inactive) | inactive | 17.9% (inactive)
7 | CCC(CC)n1[nH]c(=O)cc1N | 392 | -15.4% (inactive) | -166% (inactive) | 144 | 2 | -1.52 | -0.418 | 7.73% (inactive) | -0.46 (inactive) | -9.4e-05 (inactive) | 0.0051 (inactive) | inactive | 7.67% (inactive)
8 | C=CCn1c(C2CC(=O)N(c3ccc(C)cc3)C2)nc2ccccc21 (stereo unspecified) | 591 | -13.7% (inactive) | 47.4% (inactive) | 177 | -1.26 | -0.0771 | 0.981 | -2.29% (inactive) | -0.467 (inactive) | -0.00019 (inactive) | 0.00532 (inactive) | inactive | 2% (inactive)
9 | COc1ccc(C2/C(=C(\O)c3ccc4c(c3)OCCO4)C(=O)C(=O)N2CCCN(C)C)cc1 (stereo unspecified) | 368 | -2.4% (inactive) | -14.3% (inactive) | 131 | -2.04 | 0.887 | -0.106 | 3.56% (inactive) | -0.506 (inactive) | -3.1e-05 (inactive) | 0.00537 (inactive) | inactive | -13.1% (inactive)
10 | C=CCNc1nc(N2CCOCC2)c(C#N)c2c1CN(C)CC2 | 600 | -5.7% (inactive) | -83.6% (inactive) | 138 | 0.63 | -0.71 | 0.0349 | 9.07% (inactive) | -0.417 (inactive) | -9.1e-05 (inactive) | 0.00406 (inactive) | inactive | 1.91% (inactive)
11 | CCOc1ccc(N=C2C(=O)N(CN3CCOCC3)c3ccccc32)cc1 | 653 | -4.3% (inactive) | -371% (inactive) | 156 | 0.894 | -0.754 | -0.416 | 10.1% (inactive) | -0.486 (inactive) | -7.9e-05 (inactive) | 0.00278 (inactive) | inactive | 9.3% (inactive)
12 | CN1C(=O)NC(c2ccccc2)C2=C1CN(Cc1ccccc1)C2=O (stereo unspecified) | 400 | -7.1% (inactive) | -56.6% (inactive) | 139 | 0.502 | -1.59 | 1.04 | -2.59% (inactive) | -0.501 (inactive) | -0.000103 (inactive) | 0.00419 (inactive) | inactive | 23.3% (inactive)
13 | CC(=O)NC(=O)Nc1sc(=S)n(C)c1C | 329 | -4.5% (inactive) | -21.6% (inactive) | 71.6 | 0.847 | -2.04 | 0.71 | 9.82% (inactive) | -0.515 (inactive) | 4.8e-06 (inactive) | 0.00528 (inactive) | inactive | 30.1% (inactive)
14 | O=C(C(c1ccccc1)N1CCOCC1)N1CCOCC1 (stereo unspecified) | 733 | -13.6% (inactive) | -25.3% (inactive) | 159 | -0.0327 | 1.84 | -0.87 | -9.53% (inactive) | -0.431 (inactive) | -2.2e-05 (inactive) | 0.00553 (inactive) | inactive | -3.52% (inactive)
15 | Cc1cc(C)n(-c2ncnc3sc(C)c(C)c23)n1 | 577 | -0.8% (inactive) | -64.7% (inactive) | 157 | 0.455 | 0.0261 | 1.38 | 19.8% (inactive) | -0.293 (inactive) | -3.5e-05 (inactive) | 0.00669 (inactive) | inactive | -1.64% (inactive)
16 | Cc1nn(C)cc1/C=N/n1nnnc1N | 680 | -10.2% (inactive) | -45.8% (inactive) | 155 | 0.00474 | -1.39 | 0.944 | 4.37% (inactive) | -0.487 (inactive) | -3.8e-05 (inactive) | 0.00512 (inactive) | inactive | 11.8% (inactive)
17 | Cc1ccccc1N1C(=O)CC(Sc2nnc(-c3ccccc3)o2)C1=O (stereo unspecified) | 482 | -2.4% (inactive) | -29.2% (inactive) | 177 | -0.982 | -1.28 | 2.47 | 5.95% (inactive) | -0.383 (inactive) | -3.3e-05 (inactive) | 0.00539 (inactive) | inactive | 57.7% (active)
18 | Cc1ccc(S(=O)(=O)NC(=O)Nc2ncc3c(n2)CC(c2ccco2)CC3=O)cc1 (stereo unspecified) | 662 | -3.8% (inactive) | 45.8% (inactive) | 89.6 | 1.23 | -1.12 | -0.985 | 22.1% (inactive) | -0.51 (inactive) | -2.8e-05 (inactive) | 0.00507 (inactive) | inactive | -13.7% (inactive)
19 | OCCN=C(c1ccccc1)C12CN3CN(CN(C3)C1)C2 | 568 | -5.7% (inactive) | -133% (inactive) | 150 | 0.238 | -2.23 | 0.262 | 15.4% (inactive) | -0.48 (inactive) | -2.2e-05 (inactive) | 0.0051 (inactive) | inactive | 7.41% (inactive)
20 | CCOCCn1c(SC)nc2c1c(=O)[nH]c(=O)n2C | 498 | 6.3% (inactive) | -6% (inactive) | 122 | 1.57 | -1.62 | 0.579 | 12.8% (inactive) | -0.529 (inactive) | -3.7e-05 (inactive) | 0.00609 (inactive) | inactive | 44.4% (inactive)
21 | Cc1cc(=O)n2[nH]c(N3C(=O)CCC3=O)nc2n1 | 527 | -1.3% (inactive) | 47.3% (inactive) | 172 | -0.749 | -0.115 | 1.44 | -5.95% (inactive) | -0.397 (inactive) | -2.7e-05 (inactive) | 0.00594 (inactive) | inactive | 4.51% (inactive)
22 | CCOC(=O)CNC(=O)CNC(=O)c1ccc(OCC(C)C)cc1 | 694 | 2.1% (inactive) | -9.7% (inactive) | 146 | 0.797 | 0.341 | 0.093 | -5.81% (inactive) | -0.458 (inactive) | -5.4e-05 (inactive) | 0.00522 (inactive) | inactive | -6.07% (inactive)
23 | Cc1nn(CC(=O)N2CCOCC2)c(=O)c2ccccc12 | 584 | -9.1% (inactive) | -72.8% (inactive) | 135 | 1.52 | -1.31 | 0.975 | 12.8% (inactive) | -0.524 (inactive) | -0.000146 (inactive) | 0.00441 (inactive) | inactive | -9.34% (inactive)
24 | CC(C)c1[nH]c(=O)c(C#N)c2c1CSC(C)(C)C2 | 507 | -14% (inactive) | 4% (inactive) | 89.3 | 0.147 | 0.162 | -0.0562 | 5.35% (inactive) | -0.428 (inactive) | 3.3e-05 (inactive) | 0.0036 (inactive) | inactive | 14% (inactive)
25 | CN(CCCCCNC(=O)/C=N/O)Cc1ccccc1 | 661 | -11.4% (inactive) | -47.5% (inactive) | 99.4 | -0.0258 | 0.279 | -0.452 | 5.35% (inactive) | -0.537 (inactive) | -6.5e-05 (inactive) | 0.00725 (inactive) | inactive | 27.9% (inactive)
26 | Cc1ccc2cc(CNC(C)(C)C)c(=O)[nH]c2c1 | 632 | -4.2% (inactive) | -5% (inactive) | 141 | -0.205 | -0.75 | -0.413 | 7.7% (inactive) | -0.493 (inactive) | -3.2e-05 (inactive) | 0.00705 (inactive) | inactive | 2.56% (inactive)
27 | COC(=O)/C=c1/s/c(=C(/C#N)C(=O)N2CCCCC2)n(-c2ccccc2)c1=O | 585 | -0.7% (inactive) | -20.5% (inactive) | 90.8 | -0.699 | 0.059 | 0.258 | -5.81% (inactive) | -0.546 (inactive) | -1.7e-05 (inactive) | 0.00519 (inactive) | inactive | 15.4% (inactive)
